Legend:
Assay type in all cases: toxicity, cell-based
[1] = test system: U2OS; test: Multiplex assay against U2OS; details: human
How it was run: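 At seeding, live cells were stained with Hoechst33342, BioTracker Green Microtubule Cytoskeleton Dye, MitoTracker Red and Annexin V Alexa Fluor 680. After compound addition they were imaged on a CQ1 microscope at 37°C and 5% CO2, and CellPathfinder machine-learning gating sorted them into Hoechst high-intensity objects or normal cells, with normal cells further split into healthy, pyknosed or fragmented nuclei and pyknosed cells into mitotic or apoptotic. Tubulin, mitochondrial-mass and membrane-permeability phenotypes are given as per cents of cells with healthy nuclei.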

[2] = test system: HEK-293T; test: Incucyte cell viability with HEK293T; details: human, 10 µM, compound concentration 10 uM; note: filed as whole numbers so only -1 and 0 and 1 occur
[3] = test system: U2OS; test: Incucyte cell viability with U2OS; details: human, 10 µM, compound concentration 10 uM; note: filed as whole numbers so only -1 and 0 and 1 occur
[4] = test system: Fibroblast; test: Incucyte cell viability with human fibroblast; details: 10 µM, compound concentration 10 uM; note: filed as whole numbers so only -1 and 0 and 1 occur
[5] = 12 h, 1 µM, compound concentration 1 uM, replicate 1
[6] = 12 h, 1 µM, compound concentration 1 uM, replicate 2
[7] = 12 h, 10 µM, compound concentration 10 uM, replicate 1
[8] = 12 h, 10 µM, compound concentration 10 uM, replicate 2
[9] = 24 h, 1 µM, compound concentration 1 uM, replicate 1
[10] = 24 h, 1 µM, compound concentration 1 uM, replicate 2
[11] = 24 h, 10 µM, compound concentration 10 uM, replicate 1
[12] = 24 h, 10 µM, compound concentration 10 uM, replicate 2
[13] = 48 h, 1 µM, compound concentration 1 uM, replicate 1
[14] = 48 h, 1 µM, compound concentration 1 uM, replicate 2
[15] = 48 h, 10 µM, compound concentration 10 uM, replicate 1
[16] = 48 h, 10 µM, compound concentration 10 uM, replicate 2
[17] = 6 h, replicate number 1, timepoint 6 hours
[18] = 12 h, replicate number 1, timepoint 12 hours
[19] = 18 h, replicate number 1, timepoint 18 hours
[20] = 24 h, replicate number 1, timepoint 24 hours

For Cc1c(P(=S)(c2ccccc2)c2ccccc2)n2ccccc2[n+]1C/C=C/c1ccccc1.[Br-], the “Population Apoptotic (%)” value [1, 5] was 54%, the “Population Fragmented Nuclei (%)” value [1, 5] was 21% and the “Population Healthy Nuclei (%)” value [1, 5] was 69%. The “Population Hoechst High Intensity Objects (%)” value [1, 5] was 5%, the “Population Membrane Permeable-Phenotype (%)” value [1, 5] was 13% and the “Population Mitochondria Different-Phenotype (%)” value [1, 5] was 35%. The “Population Mitotic Cells (%)” value [1, 5] was 45%, the “Population Normal (%)” value [1, 5] was 94% and the “Population Pyknosed Nuclei (%)” value [1, 5] was 9%. For the same molecule, the “Population Tubulin-Different-Phenotype (%)” value [1, 5] was 26%, the “Total Cell Count” value [1, 5] was 133 and the “Population Apoptotic (%)” value [1, 6] was 75%. The “Population Fragmented Nuclei (%)” value [1, 6] was 50%, the “Population Healthy Nuclei (%)” value [1, 6] was 45% and the “Population Hoechst High Intensity Objects (%)” value [1, 6] was 22%. The “Population Membrane Permeable-Phenotype (%)” value [1, 6] was 10%, the “Population Mitochondria Different-Phenotype (%)” value [1, 6] was 50% and the “Population Mitotic Cells (%)” value [1, 6] was 25%. For the same molecule, the “Population Normal (%)” value [1, 6] was 77%, the “Population Pyknosed Nuclei (%)” value [1, 6] was 4% and the “Population Tubulin-Different-Phenotype (%)” value [1, 6] was 31%. For the same molecule, the “Total Cell Count” value [1, 6] was 93, the “Population Apoptotic (%)” value [1, 7] was 89% and the “Population Fragmented Nuclei (%)” value [1, 7] was 28%. The “Population Healthy Nuclei (%)” value [1, 7] was 9%, the “Population Hoechst High Intensity Objects (%)” value [1, 7] was 21% and the “Population Membrane Permeable-Phenotype (%)” value [1, 7] was 88%. For the same molecule, the “Population Mitochondria Different-Phenotype (%)” value [1, 7] was 100%, the “Population Mitotic Cells (%)” value [1, 7] was 10% and the “Population Normal (%)” value [1, 7] was 78%. The “Population Pyknosed Nuclei (%)” value [1, 7] was 61%, the “Population Tubulin-Different-Phenotype (%)” value [1, 7] was 100% and the “Total Cell Count” value [1, 7] was 121. The “Population Apoptotic (%)” value [1, 8] was 94%, the “Population Fragmented Nuclei (%)” value [1, 8] was 21% and the “Population Healthy Nuclei (%)” value [1, 8] was 10%. The “Population Hoechst High Intensity Objects (%)” value [1, 8] was 8%, the “Population Membrane Permeable-Phenotype (%)” value [1, 8] was 83% and the “Population Mitochondria Different-Phenotype (%)” value [1, 8] was 83%. The “Population Mitotic Cells (%)” value [1, 8] was 5%, the “Population Normal (%)” value [1, 8] was 91% and the “Population Pyknosed Nuclei (%)” value [1, 8] was 68%. For the same molecule, the “Population Tubulin-Different-Phenotype (%)” value [1, 8] was 83%, the “Total Cell Count” value [1, 8] was 108 and the “Population Apoptotic (%)” value [1, 9] was 55%. For the same molecule, the “Population Fragmented Nuclei (%)” value [1, 9] was 12%, the “Population Healthy Nuclei (%)” value [1, 9] was 73% and the “Population Hoechst High Intensity Objects (%)” value [1, 9] was 5%. The “Population Membrane Permeable-Phenotype (%)” value [1, 9] was 12%, the “Population Mitochondria Different-Phenotype (%)” value [1, 9] was 18% and the “Population Mitotic Cells (%)” value [1, 9] was 45%. The “Population Normal (%)” value [1, 9] was 94%, the “Population Pyknosed Nuclei (%)” value [1, 9] was 13% and the “Population Tubulin-Different-Phenotype (%)” value [1, 9] was 12%. For the same molecule, the “Total Cell Count” value [1, 9] was 174, the “Population Apoptotic (%)” value [1, 10] was 75% and the “Population Fragmented Nuclei (%)” value [1, 10] was 55%. The “Population Healthy Nuclei (%)” value [1, 10] was 40%, the “Population Hoechst High Intensity Objects (%)” value [1, 10] was 33% and the “Population Membrane Permeable-Phenotype (%)” value [1, 10] was 9%. For the same molecule, the “Population Mitochondria Different-Phenotype (%)” value [1, 10] was 31%, the “Population Mitotic Cells (%)” value [1, 10] was 25% and the “Population Normal (%)” value [1, 10] was 66%. For the same molecule, the “Population Pyknosed Nuclei (%)” value [1, 10] was 3%, the “Population Tubulin-Different-Phenotype (%)” value [1, 10] was 15% and the “Total Cell Count” value [1, 10] was 124. The “Population Fragmented Nuclei (%)” value [1, 11] was 34%, the “Population Healthy Nuclei (%)” value [1, 11] was 4% and the “Population Hoechst High Intensity Objects (%)” value [1, 11] was 14%. The “Population Membrane Permeable-Phenotype (%)” value [1, 11] was 75%, the “Population Mitochondria Different-Phenotype (%)” value [1, 11] was 100% and the “Population Normal (%)” value [1, 11] was 85%. The “Population Pyknosed Nuclei (%)” value [1, 11] was 61%, the “Population Tubulin-Different-Phenotype (%)” value [1, 11] was 100% and the “Total Cell Count” value [1, 11] was 154. For the same molecule, the “Population Apoptotic (%)” value [1, 12] was 100%, the “Population Fragmented Nuclei (%)” value [1, 12] was 23% and the “Population Healthy Nuclei (%)” value [1, 12] was 38%. For the same molecule, the “Population Hoechst High Intensity Objects (%)” value [1, 12] was 26%, the “Population Membrane Permeable-Phenotype (%)” value [1, 12] was 81% and the “Population Mitochondria Different-Phenotype (%)” value [1, 12] was 81%. The “Population Mitotic Cells (%)” value [1, 12] was 0%, the “Population Normal (%)” value [1, 12] was 73% and the “Population Pyknosed Nuclei (%)” value [1, 12] was 38%. The “Population Tubulin-Different-Phenotype (%)” value [1, 12] was 81%, the “Total Cell Count” value [1, 12] was 163 and the “Population Fragmented Nuclei (%)” value [1, 13] was 7%. The “Population Healthy Nuclei (%)” value [1, 13] was 85%, the “Population Hoechst High Intensity Objects (%)” value [1, 13] was 5% and the “Population Membrane Permeable-Phenotype (%)” value [1, 13] was 3%. For the same molecule, the “Population Mitochondria Different-Phenotype (%)” value [1, 13] was 13%, the “Population Normal (%)” value [1, 13] was 94% and the “Population Pyknosed Nuclei (%)” value [1, 13] was 7%. For the same molecule, the “Population Tubulin-Different-Phenotype (%)” value [1, 13] was 11%, the “Total Cell Count” value [1, 13] was 277 and the “Population Apoptotic (%)” value [1, 14] was 60%. For the same molecule, the “Population Fragmented Nuclei (%)” value [1, 14] was 42%, the “Population Healthy Nuclei (%)” value [1, 14] was 49% and the “Population Hoechst High Intensity Objects (%)” value [1, 14] was 25%. For the same molecule, the “Population Membrane Permeable-Phenotype (%)” value [1, 14] was 5%, the “Population Mitochondria Different-Phenotype (%)” value [1, 14] was 21% and the “Population Mitotic Cells (%)” value [1, 14] was 40%. The “Population Normal (%)” value [1, 14] was 74%, the “Population Pyknosed Nuclei (%)” value [1, 14] was 8% and the “Population Tubulin-Different-Phenotype (%)” value [1, 14] was 8%. The “Total Cell Count” value [1, 14] was 213, the “Population Fragmented Nuclei (%)” value [1, 15] was 43% and the “Population Healthy Nuclei (%)” value [1, 15] was 3%. The “Population Hoechst High Intensity Objects (%)” value [1, 15] was 19%, the “Population Membrane Permeable-Phenotype (%)” value [1, 15] was 66% and the “Population Mitochondria Different-Phenotype (%)” value [1, 15] was 100%. The “Population Normal (%)” value [1, 15] was 80%, the “Population Pyknosed Nuclei (%)” value [1, 15] was 53% and the “Population Tubulin-Different-Phenotype (%)” value [1, 15] was 100%. The “Total Cell Count” value [1, 15] was 207, the “Population Apoptotic (%)” value [1, 16] was 100% and the “Population Fragmented Nuclei (%)” value [1, 16] was 75%. For the same molecule, the “Population Healthy Nuclei (%)” value [1, 16] was 18%, the “Population Hoechst High Intensity Objects (%)” value [1, 16] was 21% and the “Population Membrane Permeable-Phenotype (%)” value [1, 16] was 75%. The “Population Mitochondria Different-Phenotype (%)” value [1, 16] was 75%, the “Population Mitotic Cells (%)” value [1, 16] was 0% and the “Population Normal (%)” value [1, 16] was 78%. The “Population Pyknosed Nuclei (%)” value [1, 16] was 6%, the “Population Tubulin-Different-Phenotype (%)” value [1, 16] was 75% and the “Total Cell Count” value [1, 16] was 153. For the same molecule, the “Growth Rate” value ([2]; 0 h, replicate number 2, timepoint 0 hours) was 1, the “Growth Rate” value [2, 17] was 0 and the “Growth Rate” value [2, 18] was 0. The “Growth Rate” value [2, 19] was 0, the “Growth Rate” value [2, 20] was 0 and the “Growth Rate” value [3, 17] was 0. The “Growth Rate” value [3, 18] was 0, the “Growth Rate” value [3, 19] was 0 and the “Growth Rate” value [3, 20] was 0. For the same molecule, the “Growth Rate” value ([4]; 0 h, replicate number 1, timepoint 0 hours) was 0, the “Growth Rate” value [4, 17] was 0 and the “Growth Rate” value [4, 18] was 0. The “Growth Rate” value [4, 19] was 0 and the “Growth Rate” value [4, 20] was 0.

From ChEMBL document CHEMBL4689842, “EUbOPEN Chemogenomics Library wave 1” (2021)
